KCNQ1 inh: inhibitors of human KCNQ1 potassium channel. CHO-K1 KCNQ1, FluxOR thallium flux fluorescence; stronger effect = higher value. AID 2642. B-score at 10 µM. 310,000 compounds, 1.3% hits. P51787;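 active = compounds whose thallium flux B-score, printed positive for inhibition, exceeds three library SD while starting fluorescence stays within three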;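 note: channel opened by potassium depolarization with thallium stimulus after 20 min compound exposure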
KCNQ1 act: potentiators or activators of human KCNQ1 potassium channel | CHO-K1 KCNQ1, thallium flux FluxOR fluorescence; stronger effect = higher value | B-score at 10 µM | 310,000 compounds, 0.35% hits;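 active = fluorescence ratio B-score, a plate-corrected score, at least three library SD, with initial intensity B-score within 5 SD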
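assay system = KCNQ1-transfected CHO-K1 cells | medium = assay buffer with matched DMSO | probe or stimulus = depolarizing K+/Tl+ stimulus, K2SO4 and Tl2SO4 each 12.5 mM in 5x stock | dosing = single dose | incubation = dye 90 min, compound 20 min, room temperature | detection = kinetic FluxOR fluorescence, 10 s baseline plus 110 s post-stimulus | evaluation = ratio B score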
KCNK3 block: human KCNK3 channel inhibition, primary screen. O14649. CHO-KCNK3 thallium flux, FluxOR fluorescence; stronger effect = lower value. B-score at 10 µM. 340,000 compounds, 0.84% hits. AID 602410;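 active = B-score under library mean minus 4 SD, starting fluorescence ratio at most library mean plus 5 SD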;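 note: more negative B-score means stronger inhibition of thallium flux through KCNK3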
hERG rescue: compounds protecting human hERG from proarrhythmic drug block; Q12809; AID 1511; activation (rescue from dofetilide block), less the hit threshold, % at 10 µM; CHO-hERG, FluxOR thallium flux, dofetilide IC70 present; 310,000 compounds, 0.51% hits;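 active = activation above the mean of controls blocked by dofetilide plus 5 SD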;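 note: thallium influx through hERG after potassium depolarization seen as dye fluorescence rise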
Target sequence (Q12809 whole entry, looked up): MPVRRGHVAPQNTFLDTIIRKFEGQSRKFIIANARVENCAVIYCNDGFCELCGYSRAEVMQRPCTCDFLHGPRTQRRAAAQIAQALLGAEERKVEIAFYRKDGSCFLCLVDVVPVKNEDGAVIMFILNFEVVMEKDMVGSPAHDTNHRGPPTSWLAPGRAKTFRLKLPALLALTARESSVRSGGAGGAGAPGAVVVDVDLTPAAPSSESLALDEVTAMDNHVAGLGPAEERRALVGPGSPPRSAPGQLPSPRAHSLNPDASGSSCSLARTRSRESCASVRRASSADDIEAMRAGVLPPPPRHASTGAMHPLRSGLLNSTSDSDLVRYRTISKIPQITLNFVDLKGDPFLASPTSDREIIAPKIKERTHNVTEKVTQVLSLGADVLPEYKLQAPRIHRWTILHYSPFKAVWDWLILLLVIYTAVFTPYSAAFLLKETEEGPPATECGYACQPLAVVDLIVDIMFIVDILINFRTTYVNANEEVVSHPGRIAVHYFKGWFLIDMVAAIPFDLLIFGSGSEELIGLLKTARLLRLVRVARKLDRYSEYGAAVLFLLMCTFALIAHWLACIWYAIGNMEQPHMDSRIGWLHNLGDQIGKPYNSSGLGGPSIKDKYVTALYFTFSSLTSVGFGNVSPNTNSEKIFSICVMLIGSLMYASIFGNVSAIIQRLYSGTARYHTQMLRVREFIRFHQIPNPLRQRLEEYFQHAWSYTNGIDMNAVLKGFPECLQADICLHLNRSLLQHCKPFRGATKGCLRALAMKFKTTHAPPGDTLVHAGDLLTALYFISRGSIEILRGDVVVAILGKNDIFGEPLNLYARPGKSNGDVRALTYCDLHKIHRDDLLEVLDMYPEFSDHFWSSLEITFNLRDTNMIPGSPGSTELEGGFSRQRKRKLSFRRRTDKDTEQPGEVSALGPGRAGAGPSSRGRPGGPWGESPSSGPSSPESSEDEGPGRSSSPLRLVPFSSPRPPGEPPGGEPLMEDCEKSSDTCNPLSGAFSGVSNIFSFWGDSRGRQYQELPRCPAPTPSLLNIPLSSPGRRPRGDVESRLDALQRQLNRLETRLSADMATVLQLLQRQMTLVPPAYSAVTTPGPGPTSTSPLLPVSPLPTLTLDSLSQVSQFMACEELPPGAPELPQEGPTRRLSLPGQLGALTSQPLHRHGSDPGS
KCNK9 block: human KCNK9 channel inhibition; Q9NPC2; HEK293 KCNK9, FluxOR thallium flux fluorescence; stronger effect = lower value; B-score at 10 µM; 310,000 compounds, 1.2% hits; AID 488922;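 active = ratio B-score over 3 SD below the library mean, with starting fluorescence within 5 SD of its mean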;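 note: negative B-score means less thallium flux so channel inhibition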
Of the large screens only hits and unclear results are named; the others gave an inactive call. Only some compounds are listed: those with a hit (about 3.1% of all), similar ones and a draw of the others.

COc1ccc(C(=O)Nc2sc(C)c(-c3ccccc3)c2C#N)cc1OC	KCNQ1 inh 6, KCNK3 block -10.6
C=CCn1c(COc2ccccc2)nnc1SC(C)C(=O)N/N=C/c1cc(Cl)ccc1O (stereo not drawn)	KCNQ1 inh 7
O=C(NS(=O)(=O)Oc1cccc(Cl)c1Cl)OC[C@@H]1CCCN2CCCCC12 (stereo partly drawn)	none
CSc1nc(Cl)cc(Nc2ccc(O)cc2)n1	none
CCN1CCN(c2ccc(S(=O)(=O)N3CCOCC3)cc2NC(=O)C(C)Oc2ccc(Cl)cc2)CC1 (stereo not drawn)	none
CCCn1c(=O)c(C(=O)NCc2ccc3c(c2)OCO3)c(O)c2ccccc21	KCNQ1 inh 8
Clc1ccc(-c2cc(CSc3ccccc3)on2)cc1	none
CC(=O)Nn1cc2c(c1-c1ccccc1)c(=O)n(C)c(=O)n2C	none
CCOC(=O)C1CCCN(C(=O)c2cccc(NC(=O)C(CC)CC)c2)C1 (stereo not drawn)	none
c1ccc(-c2cn(-c3ccccc3)c3[n+]2CCS3)cc1	none
Cc1ccc(OCC(=O)NC(=S)Nc2ccccn2)c(Br)c1	none
Cc1cccc(OC(=O)NCCOC(=O)N(O)c2ccc(Cl)cc2)c1	KCNQ1 inh 6
O=[N+]([O-])c1cc(C(F)(F)F)ccc1N1CCN(S(=O)(=O)c2ccc3c(c2)CCCC3)CC1	none
CC(C)(C)c1ccccc1OCCOCCSc1ncccn1	KCNK9 block -7.5
CC(C)n1c(O)c(N=NC(=O)C2COc3ccccc3O2)c2ccccc21 (stereo not drawn)	hERG rescue 23
CCOC(=O)/C(=C\Nc1ccccc1C(F)(F)F)Sc1ncc(C(F)(F)F)cc1Cl	KCNQ1 inh 7
Cc1cc(C)c(S(=O)(=O)N2CCN(c3ccc([N+](=O)[O-])c(NCc4ccco4)c3)CC2)c(C)c1	hERG rescue 4.7
CCc1nc2c(c(=O)c3ccccc3n2C)c(=O)n1CCc1ccc(OC)cc1	KCNQ1 inh 7, KCNK9 block -12 (no result: KCNK3 block)
Cc1ccc(C(=O)C[n+]2cc(-c3ccc(C)cc3)n3c2CCCCC3)cc1	KCNQ1 inh 14
Cc1cc(C)n2c(=O)[nH]nc2c1	none (no result: KCNQ1 inh, KCNQ1 act, hERG rescue, KCNK9 block)
O=C(Nc1ccc(C(=O)Oc2ccccc2)c(O)c1)c1ccco1	KCNK9 block -7.18
Cc1[nH]c(=O)c(C(=O)/C=C/c2ccccc2F)c2c1CCCC2	none
Cc1cc(-c2ccccc2)nc(N/N=C/c2ccccc2)n1	KCNK9 block -6.97
COc1ccc(C2CC(c3cccs3)=NN2C(=O)CSc2nc3c(cnn3-c3ccccc3)c(=O)[nH]2)cc1 (stereo not drawn)	KCNQ1 inh 6
CC(=O)c1ccc(N2CCN(S(=O)(=O)c3csc(C(N)=O)c3)CC2)cc1	none
CCOc1ncccc1C(=O)OCC(=O)Nc1ccc(C(C)C)cc1	none
COC(=O)c1[nH]c2ccc(F)cc2c1NS(=O)(=O)c1ccc(OC)cc1OC	KCNK9 block -6.6
CN(C)c1ccc2nc3ccc(=[N+](C)C)cc-3sc2c1	none
O=C(CCCN1C(=O)/C(=C\c2ccccc2)SC1=S)Nc1cccc(C(=O)O)c1	none
Cc1ccc(C2c3c(-c4ccccc4O)n[nH]c3C(=O)N2Cc2ccncc2)cc1 (stereo not drawn)	hERG rescue 12
COc1cccc2sc(Nc3nnc(-c4ccccc4Cl)o3)nc12	KCNQ1 act 15, hERG rescue 8.7
Cc1ccc(C(=O)c2cc([N+](=O)[O-])ccc2N2CCCCC2)c(C)c1	KCNK9 block -7.5
Cc1cccc(NC(=O)CNC(=O)CSc2nc(N)cc(N)n2)c1C	none (no result: KCNQ1 inh, KCNQ1 act, hERG rescue, KCNK9 block)
O=C1Nc2ccc3c(c2C1=Cc1cc2c(cc1Br)OCO2)OCO3	none (no result: KCNQ1 inh, KCNQ1 act, hERG rescue, KCNK9 block)
CCOc1cc(Br)ccc1S(=O)(=O)NCc1ccccc1	none
COc1ccc2nc(N3C(=O)CNC3=S)sc2c1	none
Cc1ccc(S(=O)(=O)Oc2ccccc2/C=C2/SC(=O)NC2=O)cc1	KCNQ1 inh 9
Cc1cc(C)cc(NS(=O)(=O)c2c(C(=O)N3CCOCC3)c(C)n(C)c2C)c1	none
NC(=O)c1cc(S(=O)(=O)N2CCN(c3ccc([N+](=O)[O-])cc3)CC2)cs1	KCNQ1 inh 7
CC(C)Cn1c(N)c(C(=O)COC(=O)C2CC(=O)N(c3ccc4c(c3)OCCO4)C2)c(=O)n(C)c1=O (stereo not drawn)	none
O=C(O)c1ccccc1NC(=O)c1ccccc1Nc1ccccc1	none
COc1ccc(-c2nn(-c3ccccc3)cc2C(=O)OCC(=O)c2ccc(C)c([N+](=O)[O-])c2)cc1	KCNQ1 inh 8
Cc1ccsc1/C=N/NC(=O)c1ccccn1	hERG rescue 4.7
CC(C)(C)NC(=O)CSc1nnc(C2CC2)n1-c1ccccc1	none
CC(C)Cn1c(N)c(C(=O)COC(=O)c2ccc(Cl)cc2)c(=O)n(C)c1=O	none
COc1ccc(C(=O)Nc2cccc(OC(=O)c3ccc(C)c(C)c3)c2)cc1	KCNQ1 inh 6
Cn1nc(C(=O)NCc2cccs2)c2ccccc2c1=O	none
CCOC(=O)CSc1nc2c([nH]c3ccccc32)c(=O)n1C	hERG rescue 6.7
CC(=O)Nc1ccc(N=Cc2nc(-c3ccc(C)cc3)oc2O)cc1	KCNK9 block -6.85
Cc1ccc(C(C)C)c(OCC(O)CN2CCc3ccccc3C2)c1 (stereo not drawn)	KCNQ1 inh 6
Cc1[nH]n(-c2ccc(F)cc2)c(=O)c1/C=N/c1sc2c(c1C#N)CCCC2	KCNQ1 act 34, hERG rescue 20.0
COc1cc(NC(=O)OCc2ccccc2)c2ncccc2c1	KCNK3 block -10.8 (no result: KCNQ1 inh, KCNQ1 act, hERG rescue, KCNK9 block)
Cc1sc2nc[nH]c(=O)c2c1-c1ccc(F)cc1	none
CCOc1cc2c(cc1/C=C/c1noc(C)c1[N+](=O)[O-])OC(C)C2 (stereo not drawn)	KCNQ1 inh 7
O=C(CCN1CCOCC1)NNC(=S)NC(=O)c1ccc(Br)cc1	KCNQ1 inh 6
C=CCn1c(C)cc(C(=O)CSc2nnc3n(CCC)c(=O)c4ccccc4n23)c1C	none (no result: KCNQ1 inh, KCNQ1 act, hERG rescue, KCNK9 block)
CCOC(=O)Cc1csc(NC(=S)NC(=O)c2ccc(F)cc2)n1	KCNQ1 act 8
CCn1c(C)nc2cc(-c3nnc(-c4c(-c5ccccc5)noc4C)o3)ccc21	hERG rescue 34.3
COc1ccc(C2CCCN2C(=O)Nc2ccc(Cl)cc2)cc1OC (stereo not drawn)	none
COCC1CCCN(C(=O)c2cc(COc3ccc4ncccc4c3)on2)C1 (stereo not drawn)	KCNQ1 inh 6
CCOc1ccc(C(=O)NCC(=O)NCCSc2ccc(Br)cc2)cc1OCC	KCNK3 block -9.81 (no result: KCNQ1 inh, KCNQ1 act, hERG rescue, KCNK9 block)
CC(C)CNC(=S)NC(=O)c1ccc([N+](=O)[O-])cc1	none
COc1ccccc1NC(=O)CSc1n[nH]c(Cc2ccccc2)n1	none
CC(=O)c1ccccc1OC(=O)c1ccc(-c2ccccc2)cc1	KCNK9 block -6.69
S=c1[nH]cnc2scc(-c3ccc(Br)cc3)c12	KCNQ1 act 23, hERG rescue 14
